Measurements from ChEMBL document CHEMBL3745686 (Eur J Med Chem, 2016).
The source made the active and inactive calls. The rule behind the calls is not given here.

Experiments:
Plasma [1] = experiment: Drug level in rat plasma treated with P'1,P'4-di-(2 methylthio-5'-adenosine) P'1,P'4-dithio-P'2,P'3-chloromethylenetetraphosphate, sodium salt at 50 uM after 77 hrs by HPLC analysis; format: ADME, cell-free
Method in brief: (§1)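 Frozen pooled heparinised rat or human plasma, thawed and warmed 5 min at 37 °C, spiked to 50 μM final compound (from 10 mM saline stock), held at 37 °C up to 77 h; heat-denatured plasma as chemical control; aliquots quenched with MeCN, ultrafiltered, dried, redissolved in pH 8.5 phosphate/EDTA; isocratic RP-HPLC, 273 nm; metabolites confirmed by reference compounds and LCMS; peak areas internally normalised.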

Plasma [2] = experiment: Drug level in human plasma treated with P'1,P'4-di-(2 methylthio-5'-adenosine) P'1,P'4-dithio-P'2,P'3-chloromethylenetetraphosphate, sodium salt at 50 uM after 77 hrs by HPLC analysis; format: ADME, cell-free
Method in brief: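 Pooled heparinized human plasma, prewarmed 5 min at 37 °C, was spiked to 50 μM final from a saline stock and incubated at 37 °C. Aliquots were MeCN-precipitated, ultrafiltered (10K), dried, reconstituted in phosphate/EDTA pH 8.5, and run on C18 HPLC (isocratic 20% methanol, 50 mM phosphate pH 8.4, 10 mM EDTA, UV 273 nm). Diastereomer peak areas were internally normalized, with heat-denatured plasma and blank controls.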

Plasma [3] = experiment: Half life in rat plasma at 50 uM measured at 1 to 4 hrs; format: ADME, cell-free
Plasma [4] = experiment: Drug metabolism in human plasma assessed as MeSAdo formation at 50 uM after 77 hrs by HPLC analysis; format: ADME, cell-free; method in brief: as §1
Plasma [5] = experiment: Metabolic stability in fresh rat plasma assessed as compound degradation at 50 uM after 24 hrs by HPLC analysis; format: ADME, cell-free
Plasma [6] = experiment: Metabolic stability in rat plasma assessed as first order elimination rate constant at 50 uM measured at 1 to 4 hrs; format: ADME, cell-free
[7] = Anti-aggregatory activity in human platelet rich plasma assessed as inhibition of 20 uM ADP-induced platelet aggregation preincubated for 15 mins by optical aggregometric analysis; format: functional, cell-free
Platelet [8] = experiment: Anti-aggregatory activity in ADP-induced human platelet rich plasma assessed as P-selectin expression at 10 nM preincubated for 30 mins followed by 100 fold dilution by fluorescence assay; format: functional
Method in brief: (§2)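 Human PRP from aspirin/NSAID-free donors in 3.2% citrate; platelets pre-incubated 30 min with 10 nM compound, then diluted 100-fold in platelet-poor plasma with or without 10 nM compound, stimulated with ADP; surface activated GPIIb-IIIa and P-selectin read as mean fluorescence intensity; means ± SEM of 3 experiments.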

[9] = Anti-aggregatory activity in human platelet rich plasma assessed as inhibition of 20 uM ADP-induced platelet surface activated GP2b-3a expression by fluorescence assay; format: functional, cell-free
[10] = Anti-aggregatory activity in human platelet rich plasma assessed as inhibition of 20 uM ADP-induced platelet aggregation by optical aggregometric analysis; format: functional, cell-free
[11] = Anti-aggregatory activity in human platelet rich plasma assessed as inhibition of 20 uM ADP-induced P-selectin expression by fluorescence assay; format: functional, cell-free
Plasma [12] = experiment: Metabolic stability in human plasma assessed as first order elimination rate constant at 50 uM measured at 1 to 4 hrs; format: ADME, cell-free
Plasma [13] = experiment: Drugmetabolism in human plasma assessed as MeSAMP(S) formation at 50 uM after 77 hrs by HPLC analysis; format: ADME, cell-free; method in brief: as §1
Platelet [14] = experiment: Anti-aggregatory activity in ADP-induced human platelet rich plasma assessed as platelet surface activated GP2b-3a expression at 10 nM preincubated for 30 mins followed by 100 fold dilution by fluorescence assay; format: functional; method in brief: as §2
Platelet [15] = experiment: Ratio of IC50 for inhibition of 20 uM ADP-induced human platelet aggregation for inhibition of 20 uM ADP-induced human platelet aggregation preincubated for 15 mins; format: functional
P2Y purinoceptor 1 [16] = target: T1, P2Y purinoceptor 1 (Homo sapiens, UniProt P47900); experiment: Antagonist activity at human platelet P2Y1 receptor assessed as inhibition of ADP-induced increase in cytosolic calcium level by FLUO-4 staining based flow cytometric analysis; format: functional
T1 sequence (P47900 whole entry): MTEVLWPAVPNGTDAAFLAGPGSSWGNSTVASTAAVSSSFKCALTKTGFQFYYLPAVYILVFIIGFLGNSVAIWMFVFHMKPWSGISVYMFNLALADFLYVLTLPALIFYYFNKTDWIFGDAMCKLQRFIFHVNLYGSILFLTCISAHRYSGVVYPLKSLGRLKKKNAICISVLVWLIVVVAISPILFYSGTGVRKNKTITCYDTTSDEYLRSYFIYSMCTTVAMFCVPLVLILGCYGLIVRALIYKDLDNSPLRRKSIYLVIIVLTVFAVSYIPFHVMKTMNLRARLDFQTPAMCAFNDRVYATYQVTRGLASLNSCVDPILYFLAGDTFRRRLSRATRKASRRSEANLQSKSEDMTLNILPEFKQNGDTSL
Method in brief: (§3)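 Stimulus was extracellular Ca2+ uptake on 1 μM test compound (P2X1, scaled to 20 μM β,γ-CH2-ATP as 100%, selective P2Y1 inhibitor control), or 3 μM ADP (P2Y1 antagonism; omitted for agonism).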

[17] = Chemical stability in heat denaturated plasma (unknown origin); format: ADME, cell-free; method in brief: as §1
Plasma [18] = experiment: Drug metabolism in rat plasma assessed as MeSAMP(S) formation at 50 uM after 77 hrs by HPLC analysis; format: ADME, cell-free; method in brief: as §1
Plasma [19] = experiment: Half life in human plasma at 50 uM measured at 1 to 4 hrs; format: ADME, cell-free
P2Y purinoceptor 12 [20] = target: T2, P2Y purinoceptor 12 (Homo sapiens, UniProt Q9H244); experiment: Antagonist activity at human platelet P2Y12 receptor assessed as inhibition of ADP-mediated decrease in intra-platelet phosphorylated VASP by flow cytometric analysis
T2 sequence (Q9H244 whole entry): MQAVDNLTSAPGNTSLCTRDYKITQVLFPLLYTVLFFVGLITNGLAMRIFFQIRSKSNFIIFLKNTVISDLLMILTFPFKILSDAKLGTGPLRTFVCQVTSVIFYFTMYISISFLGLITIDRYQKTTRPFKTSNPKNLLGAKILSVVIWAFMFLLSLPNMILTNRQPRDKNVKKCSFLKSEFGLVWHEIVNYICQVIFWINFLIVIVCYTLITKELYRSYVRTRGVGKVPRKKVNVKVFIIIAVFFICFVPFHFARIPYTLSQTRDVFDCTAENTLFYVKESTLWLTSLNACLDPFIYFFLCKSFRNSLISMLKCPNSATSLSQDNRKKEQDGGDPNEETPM

Plasma [21] = experiment: Drug metabolism in rat plasma assessed as MeSAdo formation at 50 uM after 77 hrs by HPLC analysis; format: ADME, cell-free; method in brief: as §1
P2Y purinoceptor 1 [22] = target: T1, P2Y purinoceptor 1; experiment: Agonist activity at human platelet P2Y1 receptor assessed as increase in cytosolic calcium level by FLUO-4 staining based flow cytometric analysis; format: functional; method in brief: as §3
[23] = target: T3, P2X purinoceptor 1 (Homo sapiens) (UniProt P51575); experiment: Agonist activity at human platelet P2X1 receptor assessed as increase in cytosolic calcium level at 1 uM by […] staining based flow cytometric analysis relative to beta,gamma-CH2-ATP; method in brief: as §3
T3 sequence (whole entry): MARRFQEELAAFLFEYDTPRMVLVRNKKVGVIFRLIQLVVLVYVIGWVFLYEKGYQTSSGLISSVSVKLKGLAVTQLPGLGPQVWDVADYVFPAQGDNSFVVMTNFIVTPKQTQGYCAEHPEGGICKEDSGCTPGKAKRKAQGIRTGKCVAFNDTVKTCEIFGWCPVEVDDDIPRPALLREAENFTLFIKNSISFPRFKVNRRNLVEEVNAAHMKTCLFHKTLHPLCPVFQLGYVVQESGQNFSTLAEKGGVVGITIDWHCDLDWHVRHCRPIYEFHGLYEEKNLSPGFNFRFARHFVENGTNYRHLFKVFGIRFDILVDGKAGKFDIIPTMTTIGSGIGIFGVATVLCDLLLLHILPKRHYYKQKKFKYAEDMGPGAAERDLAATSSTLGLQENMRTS

Platelet [24] = experiment: Anti-aggregatory activity in human platelet rich plasma assessed as inhibition of ADP-induced platelet shape change; format: functional, cell-free
P2Y purinoceptor 12 [25] = target: T2, P2Y purinoceptor 12; experiment: Agonist activity at human platelet P2Y12 receptor assessed as decrease in intra-platelet phosphorylated VASP by flow cytometric analysis
[26] = target: P2Y purinoceptor 6 (Homo sapiens) (UniProt Q15077); experiment: Effect on human P2Y6 receptor
Chain of P2Y purinoceptor 6 (Homo sapiens) (Q15077 whole entry): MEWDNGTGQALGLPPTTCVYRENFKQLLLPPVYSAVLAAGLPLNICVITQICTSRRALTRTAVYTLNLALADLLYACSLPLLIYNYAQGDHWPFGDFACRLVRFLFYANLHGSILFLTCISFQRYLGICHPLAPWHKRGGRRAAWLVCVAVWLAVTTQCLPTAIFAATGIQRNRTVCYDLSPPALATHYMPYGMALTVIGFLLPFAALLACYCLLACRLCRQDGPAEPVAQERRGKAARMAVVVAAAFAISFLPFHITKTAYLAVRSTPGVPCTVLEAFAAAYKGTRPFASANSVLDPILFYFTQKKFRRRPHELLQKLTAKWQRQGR

Platelet [27] = experiment: Anti-aggregatory activity in human platelet rich plasma assessed as inhibition of ADP-induced primary and secondary platelet aggregation preincubated for 15 mins followed by ADP addition and 10 secs shaking measured every 27 secs with 10 secs shaking by 96-well microplate method; format: functional, cell-free
Method in brief: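 PRP incubated with compound 15 min at 37 °C, aggregation started with 5 μM ADP and 10 s shaking; absorbance at 580 nm read every 27 s with 10 s shaking between reads; 100% set by platelet-poor plasma, 0% by PRP.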

Platelet [28] = experiment: Anti-aggregatory activity in human platelet rich plasma assessed as inhibition of 20 uM ADP-induced platelet aggregation at 25 nM preincubated for 15 mins followed by ADP addition measured every 11 secs for 6 mins by 96-well microplate method; format: functional, cell-free
Platelet [29] = experiment: Anti-aggregatory activity in human platelet rich plasma assessed as inhibition of 20 uM ADP-induced platelet aggregation at 100 nM preincubated for 15 mins followed by ADP addition measured every 11 secs for 6 mins by 96-well microplate method; format: functional, cell-free
[30] = target: P2Y purinoceptor 4 (Homo sapiens) (UniProt P51582); experiment: Effect on human P2Y4 receptor
Chain of P2Y purinoceptor 4 (Homo sapiens) (P51582 whole entry): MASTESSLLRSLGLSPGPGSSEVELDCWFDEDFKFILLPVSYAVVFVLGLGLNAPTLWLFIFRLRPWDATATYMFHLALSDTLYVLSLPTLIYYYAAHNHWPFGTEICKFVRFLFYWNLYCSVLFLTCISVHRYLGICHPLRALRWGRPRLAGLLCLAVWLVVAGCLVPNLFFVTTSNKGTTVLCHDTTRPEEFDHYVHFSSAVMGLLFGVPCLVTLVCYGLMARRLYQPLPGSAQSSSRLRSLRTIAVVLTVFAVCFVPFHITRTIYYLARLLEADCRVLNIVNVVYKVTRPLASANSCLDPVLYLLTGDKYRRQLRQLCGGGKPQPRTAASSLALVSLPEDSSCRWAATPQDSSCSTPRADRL

[31] = target: P2Y purinoceptor 2 (Homo sapiens) (UniProt P41231); experiment: Effect on human P2Y2 receptor
Chain of P2Y purinoceptor 2 (Homo sapiens) (P41231 whole entry): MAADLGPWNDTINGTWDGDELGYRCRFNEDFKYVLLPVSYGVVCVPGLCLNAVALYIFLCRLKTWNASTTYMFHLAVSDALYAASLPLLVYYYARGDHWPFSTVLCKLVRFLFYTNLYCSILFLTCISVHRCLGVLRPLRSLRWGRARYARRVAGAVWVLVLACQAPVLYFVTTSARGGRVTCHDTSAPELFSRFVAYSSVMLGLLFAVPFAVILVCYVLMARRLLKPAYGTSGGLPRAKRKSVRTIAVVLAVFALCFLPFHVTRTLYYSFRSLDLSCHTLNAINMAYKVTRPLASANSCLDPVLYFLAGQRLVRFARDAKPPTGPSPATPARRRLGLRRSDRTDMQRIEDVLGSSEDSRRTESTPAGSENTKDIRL

[32] = Half life in human plasma at 0.7 uM; format: ADME, cell-free
[33] = Half life in rat plasma; format: ADME, cell-free

Q: With `CSc1nc(N)c2ncn([C@@H]3O[C@H](CO)[C@@H](O)[C@H]3O)c2n1` as the molecule, how does the Drug metabolism (Plasma [1]) read?
A: The Drug metabolism was “metabolite_detected”.

Q: And the Drug metabolism (Plasma [2])?
A: The Drug metabolism was “metabolite_detected”.

Q: For `CSc1nc(N)c2ncn([C@@H]3O[C@H](COP(=O)([S-])OP(=O)([O-])C(Cl)P(=O)([O-])OP(=O)([S-])OC[C@H]4O[C@@H](n5cnc6c(N)nc(SC)nc65)[C@H](O)[C@@H]4O)[C@@H](O)[C@H]3O)c2n1.[Na+].[Na+].[Na+].[Na+]` (mixture of isomers), which t1/2 (Plasma [3]) is on record?
A: The t1/2 was 284 min.

Q: And the Drug metabolism (Plasma [4])?
A: Its Drug metabolism is “metabolite_detected”.

Q: What about the Stability (Plasma [5]) of the same molecule?
A: Its Stability is “Stable”.

Q: What about the Kel (Plasma [6]) of the same molecule?
A: Its Kel is 0.147 h⁻¹.

Q: What about the IC50 [7] of the same molecule?
A: The IC50 was 0.0636 µM.

Q: What about the Activity (Platelet [8]) of the same molecule?
A: The Activity was 80%.

Q: What about the IC50 [9] of the same molecule?
A: The IC50 was 0.0011 µM.

Q: What about the IC50 [10] of the same molecule?
A: The IC50 was 2.56 µM.

Q: What about the IC50 [11] of the same molecule?
A: The IC50 was 0.0006 µM.

Q: What about the Kel (Plasma [12]) of the same molecule?
A: Its Kel is 0.0221 h⁻¹.

Q: And the Stability (Plasma [13])?
A: Its Stability is “Stable”.

Q: And the Activity (Platelet [14])?
A: The Activity was 80%.

Q: And the “Ratio IC50” value (Platelet [15])?
A: The value was 50.

Q: What about the IC50 (P2Y purinoceptor 1 [16]) of the same molecule?
A: Its IC50 is 2.15 µM.

Q: And the Stability [17]?
A: Its Stability is “Stable”.

Q: And the Drug metabolism (Plasma [18])?
A: Its Drug metabolism is “metabolite_detected”.

Q: And the t1/2 (Plasma [19])?
A: Its t1/2 is 1880 min.

Q: What about the IC50 (P2Y purinoceptor 12 [20]) of the same molecule?
A: Its IC50 is 0.22 µM.

Q: And the Drug metabolism (Plasma [21])?
A: Its Drug metabolism is “metabolite_detected”.

Q: For `CCSc1nc(N)c2ncn([C@@H]3O[C@H](COP(=O)([S-])OP(=O)([O-])C(Cl)P(=O)([O-])OP(=O)([S-])OC[C@H]4O[C@@H](n5cnc6c(N)nc(SCC)nc65)[C@H](O)[C@@H]4O)[C@@H](O)[C@H]3O)c2n1.[Na+].[Na+].[Na+].[Na+]` (mixture of isomers), which Activity (P2Y purinoceptor 1 [22]) is on record?
A: Its Activity is “inactive”.

Q: What about the Activity [23] of the same molecule?
A: The Activity was 23.8%.

Q: And the IC50 [7]?
A: The IC50 was 0.0543 µM.

Q: And the IC50 [10]?
A: Its IC50 is 3.32 µM.

Q: What about the inhibition (Platelet [24]) of the same molecule?
A: The inhibition was “Active”.

Q: And the “Ratio IC50” value (Platelet [15])?
A: The value was 50.

Q: What about the IC50 (P2Y purinoceptor 1 [16]) of the same molecule?
A: The IC50 was 9.6 µM.

Q: And the Activity (P2Y purinoceptor 12 [25])?
A: The Activity was “inactive”.

Q: And the IC50 (P2Y purinoceptor 12 [20])?
A: The IC50 was 0.14 µM.

Q: For `CSc1nc(N)c2ncn([C@@H]3O[C@H](COP(=O)(S)OP(=O)(O)C(Cl)P(=O)(O)OP(=O)(S)OC[C@H]4O[C@@H](n5cnc6c(N)nc(SC)nc65)[C@H](O)[C@@H]4O)[C@@H](O)[C@H]3O)c2n1` (mixture of isomers), which Activity (P2Y purinoceptor 1 [22]) is on record?
A: Its Activity is “inactive”.

Q: And the Activity [26]?
A: Its Activity is “inactive”.

Q: And the Activity [23]?
A: Its Activity is 0.24%.

Q: What about the inhibition (Platelet [27]) of the same molecule?
A: Its inhibition is “Dose-dependent effect”.

Q: What about the inhibition (Platelet [24]) of the same molecule?
A: The inhibition was “Active”.

Q: And the inhibition (Platelet [28])?
A: The inhibition was “Active”.

Q: What about the Activity (P2Y purinoceptor 12 [25]) of the same molecule?
A: The Activity was “inactive”.

Q: What about the inhibition (Platelet [29]) of the same molecule?
A: Its inhibition is “Active”.

Q: What about the Activity [30] of the same molecule?
A: The Activity was “inactive”.

Q: And the Activity [31]?
A: Its Activity is “inactive”.

Q: Which results are given for `Nc1ncnc2c1ncn2[C@@H]1O[C@H](COP(=O)(O)OP(=O)(O)OP(=O)(O)OP(=O)(O)OC[C@H]2O[C@@H](n3cnc4c(N)ncnc43)[C@H](O)[C@@H]2O)[C@@H](O)[C@H]1O` [DIADENOSINE TETRAPHOSPHATE]?
A: half-life at 0.7 µM [32]: 2 min; Activity [23]: 198%; half-life [33]: 2.99 min
